What was measured:
Format in all cases: functional
Cavia porcellus [1] = experiment: Bronchodilatory activity in iv dosed Hartley guinea pig assessed as inhibition of acetylcholine-induced spasm administered 3 to 4 times at 15 mins interval starting 2 mins post challenge
In short: (§1)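 Urethane-anesthetized (1.5 g/kg ip), gallamine-curarized Hartley guinea pigs (either sex, 250-500 g), ventilated at 60 strokes/min. Acetylcholine (40-150 μg/kg, 12-s iv infusions every 5 min) set to raise tracheal pressure 20-50 cm water. Compounds (sodium salts in water; esters in 10% aqueous ethanol) given iv over 1 min. Spasm amplitude expressed as % variation from control. ED50 from semilog regression; ≥4 animals.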

Cavia porcellus [2] = experiment: Bronchodilatory activity in iv dosed Hartley guinea pig assessed as inhibition of serotonin-induced spasm administered 3 to 4 times at 15 mins interval starting 2 mins post challenge
In short: (§2)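 Serotonin (7.5-30 μg/kg iv, 12-s injections every 5 min) induced bronchospasm (20-50 cm water rise) in ventilated, urethane/gallamine-treated Hartley guinea pigs (250-500 g). After three matched control spasms, test agent was given iv over 1 min 2 min later, repeated at 15-min intervals, 3-4 log doses. Water was the vehicle for salts and 10% aqueous ethanol for esters. Intratracheal pressure was recorded; ED50 from semilog regression of % variation; ≥4 animals.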

Cavia porcellus [3] = experiment: Bronchodilatory activity in iv dosed Hartley guinea pig assessed as inhibition of histamine-induced spasm administered 3 to 4 times at 15 mins interval starting 2 mins post challenge
In short: (§3)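 Hartley guinea pigs (either sex, 250-500 g) under urethane (1.5 g/kg ip) plus iv gallamine, artificially ventilated. Histamine was infused iv for 12 s every 5 min to raise tracheal pressure 20-50 cm water. Salts were given iv in water and esters in 10% aqueous ethanol, 3-4 log-spaced doses. Read-out was % variation in spasm amplitude versus control; ED50 (-50%) by semilog regression; ≥4 animals.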

Cavia porcellus [4] = experiment: Bronchodilatory activity in Hartley guinea pig assessed as inhibition of acetylcholine-induced spasm at 3.2 mg/kg, iv administered 3 to 4 times at 15 mins interval starting 2 mins post challenge; in short: as §1
Cavia porcellus [5] = experiment: Bronchodilatory activity in Hartley guinea pig assessed as inhibition of histamine-induced spasm at 3.2 mg/kg, iv administered 3 to 4 times at 15 mins interval starting 2 mins post challenge; in short: as §3
Cavia porcellus [6] = experiment: Bronchodilatory activity in Hartley guinea pig assessed as inhibition of serotonin-induced spasm at 3.2 mg/kg, iv administered 3 to 4 times at 15 mins interval starting 2 mins post challenge; in short: as §2
Cavia porcellus [7] = experiment: Bronchodilatory activity in iv dosed Hartley guinea pig assessed as lowest dose required for >/= 50% inhibition of serotonin-induced spasm administered 3 to 4 times at 15 mins interval starting 2 mins post challenge; in short: as §2
Cavia porcellus [8] = experiment: Bronchodilatory activity in iv dosed Hartley guinea pig assessed as lowest dose required for >/= 50% inhibition of histamine-induced spasm administered 3 to 4 times at 15 mins interval starting 2 mins post challenge; in short: as §3
Cavia porcellus [9] = experiment: Bronchodilatory activity in iv dosed Hartley guinea pig assessed as lowest dose required for >/= 50% inhibition of acetylcholine-induced spasm administered 3 to 4 times at 15 mins interval starting 2 mins post challenge; in short: as §1

SMILES	ED50 (Cavia porcellus [1]) [µg/kg]	ED50 (Cavia porcellus [2]) [µg/kg]	ED50 (Cavia porcellus [3]) [µg/kg]	inhibition in vivo at 3.2 mg/kg (Cavia porcellus [4]) [%]	also measured
CCCCC[C@](C)(O)/C=C/C1CCC(=O)[C@@H]1CCCCOCC(=O)OCC (mixture of isomers)	618	78.8	282	–	–
CCCCC[C@H](O)/C=C/C1CCC(=O)[C@@H]1CCCCCCC(=O)O (mixture of isomers)	> 32	397	3.4	–	–
CCCCC(C)(C)[C@H](O)/C=C/C1CCC(=O)[C@@H]1CCCCCCC(=O)O (mixture of isomers)	42.9	25.9	4.17	–	–
CCCCC(C)(C)[C@@H](O)/C=C/C1CCC(=O)[C@@H]1CCCCCCC(=O)O (mixture of isomers)	135	19	107	–	–
CCCCC(C)(C)[C@H](O)/C=C/C1CCC(=O)[C@@H]1CCCCCC(C)C(=O)O (mixture of isomers)	–	–	–	< 50	inhibition in vivo at 3.2 mg/kg (Cavia porcellus [5]): < 50%; inhibition in vivo at 3.2 mg/kg (Cavia porcellus [6]): < 50%
CCCCC(C)(C)[C@@H](O)/C=C/C1CCC(=O)[C@@H]1CCCCCC(C)C(=O)O (mixture of isomers)	–	–	–	< 50	inhibition in vivo at 3.2 mg/kg (Cavia porcellus [5]): < 50%; inhibition in vivo at 3.2 mg/kg (Cavia porcellus [6]): < 50%
CCCCC(C)(C)[C@H](O)/C=C/C1CCC(=O)[C@@H]1CCCCCC(C(=O)OCC)c1ccccc1 (mixture of isomers)	–	–	–	< 50	inhibition in vivo at 3.2 mg/kg (Cavia porcellus [5]): < 50%; inhibition in vivo at 3.2 mg/kg (Cavia porcellus [6]): < 50%
CCCCC(C)(C)[C@@H](O)/C=C/C1CCC(=O)[C@@H]1CCCCCC(C(=O)OCC)c1ccccc1 (mixture of isomers)	–	–	–	< 50	inhibition in vivo at 3.2 mg/kg (Cavia porcellus [5]): < 50%; inhibition in vivo at 3.2 mg/kg (Cavia porcellus [6]): < 50%
CCCCC(C)(C)[C@H](O)/C=C/C1CCC(=O)[C@@H]1CCCCCC(C(=O)O)c1ccccc1 (mixture of isomers)	–	–	–	< 50	inhibition in vivo at 3.2 mg/kg (Cavia porcellus [5]): < 50%; inhibition in vivo at 3.2 mg/kg (Cavia porcellus [6]): < 50%
CCCCC(C)(C)[C@@H](O)/C=C/C1CCC(=O)[C@@H]1CCCCCC(C(=O)O)c1ccccc1 (mixture of isomers)	–	–	–	< 50	inhibition in vivo at 3.2 mg/kg (Cavia porcellus [5]): < 50%; inhibition in vivo at 3.2 mg/kg (Cavia porcellus [6]): < 50%
CCCCC(C)(C)[C@H](O)/C=C/C1CCC(=O)[C@@H]1CCCCOCC(=O)OCC (mixture of isomers)	96.7	123	69.6	–	–
CCCCC(C)(C)[C@@H](O)/C=C/C1CCC(=O)[C@@H]1CCCCOCC(=O)OCC (mixture of isomers)	349	209	194	–	–
CCCCC(C)(C)[C@H](O)/C=C/C1CCC(=O)[C@@H]1CCCCOCC(=O)O (mixture of isomers)	550	185	–	–	–
CCCCC(C)(C)[C@@H](O)/C=C/C1CCC(=O)[C@@H]1CCCCOCC(=O)O (mixture of isomers)	558	–	373	–	ED50 (Cavia porcellus [7]): 32 µg/kg
CCCCC(C)[C@H](O)/C=C/C1CCC(=O)[C@@H]1CCCCCCC(=O)OCC (mixture of isomers)	–	–	–	< 50	ED50 (Cavia porcellus [8]): 32000 µg/kg; ED50 (Cavia porcellus [7]): 320 µg/kg
CCCCC(C)[C@@H](O)/C=C/C1CCC(=O)[C@@H]1CCCCCCC(=O)OCC (mixture of isomers)	396	99.3	–	–	ED50 (Cavia porcellus [8]): 32000 µg/kg
CCCCC(C)[C@H](O)/C=C/C1CCC(=O)[C@@H]1CCCCCCC(=O)O (mixture of isomers)	> 320	346	–	–	ED50 (Cavia porcellus [8]): 320 µg/kg
CCCCC(C)[C@@H](O)/C=C/C1CCC(=O)[C@@H]1CCCCCCC(=O)O (mixture of isomers)	9.89	7.01	73.2	–	–
CCCCC(C)[C@H](O)/C=C/C1CCC(=O)[C@@H]1C/C=C\CCCC(=O)OCC (mixture of isomers)	–	179000	65700	< 50	–
CCCCC(C)[C@@H](O)/C=C/C1CCC(=O)[C@@H]1C/C=C\CCCC(=O)OCC (mixture of isomers)	> 320	9.65	1.37	–	–
CCCCC(C)[C@H](O)/C=C/C1CCC(=O)[C@@H]1C/C=C\CCCC(=O)O (mixture of isomers)	1.63	1.35	108000	–	–
CCCCC(C)[C@@H](O)/C=C/C1CCC(=O)[C@@H]1C/C=C\CCCC(=O)O (mixture of isomers)	87.5	39.9	2.99	–	–
CCCCC(CC)[C@H](O)/C=C/C1CCC(=O)[C@@H]1CCCCCCC(=O)OCC (mixture of isomers)	145	1.11e+09	–	–	ED50 (Cavia porcellus [8]): 32 µg/kg
CCCCC(CC)[C@@H](O)/C=C/C1CCC(=O)[C@@H]1CCCCCCC(=O)OCC (mixture of isomers)	–	1.74e+09	2.7e+09	< 50	–
CCCCC(CC)[C@H](O)/C=C/C1CCC(=O)[C@@H]1CCCCCCC(=O)O (mixture of isomers)	113	9.77	–	–	ED50 (Cavia porcellus [8]): 32 µg/kg
CCCCC(CC)[C@@H](O)/C=C/C1CCC(=O)[C@@H]1CCCCCCC(=O)O (mixture of isomers)	–	> 3.2	–	< 50	ED50 (Cavia porcellus [8]): 32 µg/kg
CCCCC(CC)[C@H](O)/C=C/C1CCC(=O)[C@@H]1C/C=C\CCCC(=O)O (mixture of isomers)	–	79.1	–	< 50	inhibition in vivo at 3.2 mg/kg (Cavia porcellus [5]): < 50%
CCCCC(CC)[C@@H](O)/C=C/C1CCC(=O)[C@@H]1C/C=C\CCCC(=O)O (mixture of isomers)	–	2.21e+09	–	< 50	inhibition in vivo at 3.2 mg/kg (Cavia porcellus [5]): < 50%
CCCCC[C@](C)(O)/C=C/C1CCC(=O)[C@@H]1CCCCCCC(=O)O (mixture of isomers)	–	6.99	4.24	–	ED50 (Cavia porcellus [9]): 3.2 µg/kg
CCCCC[C@](C)(O)/C=C/C1CCC(=O)[C@@H]1CCCCOCC(=O)O (mixture of isomers)	73.7	121	25.6	–	–
